Assay results published in ChEMBL document CHEMBL5303300, “EUbOPEN Chemogenomics Library - Multiplex” (2023).
“And” between values parts separate entries of the source, which are not always exact repeats. Equal values may be shown once.

Experiments:
[1] = test system: HEK-293T; test: Multiplex assay against HEK293T; assay type: toxicity, cell-based; conditions: human, number of replicates 2
Outline: (§1)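 With compound added, live cells were imaged on a CQ1 microscope at 37°C and 5% CO2; staining with Hoechst33342, BioTracker Green Microtubule Cytoskeleton Dye, MitoTracker Red and Annexin V Alexa Fluor 680 had been done at seeding. The CellPathfinder machine-learning gating scheme split cells into Hoechst high-intensity objects or normal cells, normal cells into healthy, pyknosed or fragmented nuclei, and pyknosed cells into mitotic or apoptotic. The tubulin, mitochondrial-mass and membrane-permeability phenotypes are per cents of healthy-nucleus cells.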

[2] = test system: U2OS; test: Multiplex assay against U2OS; assay type: toxicity, cell-based; conditions: human, number of replicates 2; outline: as §1
[3] = 24 h, 1 µM, compound concentration 1 uM
[4] = 24 h, 10 µM, compound concentration 10 uM
[5] = 48 h, 1 µM, compound concentration 1 uM
[6] = 48 h, 10 µM, compound concentration 10 uM
[7] = 12 h, 1 µM, compound concentration 1 uM
[8] = 12 h, 10 µM, compound concentration 10 uM

## CN(C)C/C=C/C(=O)Nc1cccc(S(=O)(=O)N2CCC(NC(=O)c3n[nH]cc3NC(=O)c3c(Cl)cc(Cl)cc3Cl)CC2)c1
[1]; [3]
  Population Mitochondria Different-Phenotype (%): 70% and 63%
  Population Mitotic Cells (%): 19% and 20%
  Population Normal (%): 86% and 88%
  Population Pyknosed Nuclei (%): 7% and 10%
  Population Tubulin-Different-Phenotype (%): 87% and 89%
  Total Cell Count: 336 and 325
[1]; [4]
  Population Apoptotic (%): 94% and 91%
  Population Fragmented Nuclei (%): 2% and 4%
  Population Healthy Nuclei (%): 64% and 53%
  Population Hoechst High Intensity Objects (%): 19% and 22%
  Population Membrane Permeable-Phenotype (%): 3% and 4%
  Population Mitochondria Different-Phenotype (%): 93% and 90%
  Population Mitotic Cells (%): 6% and 8%
  Population Normal (%): 80% and 77%
  Population Pyknosed Nuclei (%): 32% and 42%
  Population Tubulin-Different-Phenotype (%): 71% and 67%
  Total Cell Count: 381 and 319
[1]; [5]
  Population Apoptotic (%): 92% and 73%
  Population Fragmented Nuclei (%): 3% and 2%
  Population Healthy Nuclei (%): 86% and 82%
  Population Hoechst High Intensity Objects (%): 20% and 12%
  Population Membrane Permeable-Phenotype (%): 1%
  Population Mitochondria Different-Phenotype (%): 75% and 81%
  Population Normal (%): 79% and 87%
  Population Pyknosed Nuclei (%): 10% and 15%
  Population Tubulin-Different-Phenotype (%): 85% and 91%
  Total Cell Count: 328 and 309
[1]; [6]
  Population Apoptotic (%): 78% and 71%
  Population Fragmented Nuclei (%): 6%
  Population Healthy Nuclei (%): 30% and 25%
  Population Hoechst High Intensity Objects (%): 14%
  Population Membrane Permeable-Phenotype (%): 3% and 7%
  Population Mitochondria Different-Phenotype (%): 90% and 76%
  Population Mitotic Cells (%): 21% and 28%
  Population Normal (%): 85%
  Population Pyknosed Nuclei (%): 62% and 68%
  Population Tubulin-Different-Phenotype (%): 65% and 78%
  Total Cell Count: 442 and 399
[2]; [7]
  Population Apoptotic (%): 78% and 85%
  Population Fragmented Nuclei (%): 15% and 10%
  Population Healthy Nuclei (%): 50% and 56%
  Population Hoechst High Intensity Objects (%): 0%
  Population Membrane Permeable-Phenotype (%): 15% and 7%
  Population Mitotic Cells (%): 21% and 14%
  Population Normal (%): 100% and 99%
  Population Pyknosed Nuclei (%): 35% and 33%
  Population Tubulin-Different-Phenotype (%): 65% and 50%
[2]; [8]
  Population Apoptotic (%): 80% and 82%
  Population Fragmented Nuclei (%): 8% and 13%
  Population Healthy Nuclei (%): 15% and 11%
  Population Hoechst High Intensity Objects (%): 0%
  Population Membrane Permeable-Phenotype (%): 80% and 83%
  Population Mitochondria Different-Phenotype (%): 45% and 66%
  Population Mitotic Cells (%): 19% and 17%
  Population Normal (%): 99% and 100%
  Population Pyknosed Nuclei (%): 76% and 75%
  Population Tubulin-Different-Phenotype (%): 100% and 83%
[2]; [3]
  Population Apoptotic (%): 65% and 93%
  Population Fragmented Nuclei (%): 25% and 9%
  Population Healthy Nuclei (%): 29% and 40%
  Population Hoechst High Intensity Objects (%): 0%
  Population Membrane Permeable-Phenotype (%): 6% and 13%
  Population Mitochondria Different-Phenotype (%): 13% and 20%
  Population Normal (%): 100%
  Population Pyknosed Nuclei (%): 45% and 50%
  Population Tubulin-Different-Phenotype (%): 86% and 59%
[2]; [4]
  Population Apoptotic (%): 97%
  Population Fragmented Nuclei (%): 11% and 9%
  Population Healthy Nuclei (%): 4% and 3%
  Population Hoechst High Intensity Objects (%): 0% and 2%
  Population Membrane Permeable-Phenotype (%): 100% and 83%
  Population Mitochondria Different-Phenotype (%): 100% and 83%
  Population Mitotic Cells (%): 2%
  Population Normal (%): 100% and 97%
  Population Pyknosed Nuclei (%): 84% and 87%
  Population Tubulin-Different-Phenotype (%): 100%
[2]; [5]
  Population Apoptotic (%): 76% and 97%
  Population Healthy Nuclei (%): 9% and 17%
  Population Hoechst High Intensity Objects (%): 4% and 5%
  Population Normal (%): 95% and 94%
  Population Pyknosed Nuclei (%): 60% and 74%
  Population Tubulin-Different-Phenotype (%): 100% and 82%
[2]; [6]
  Population Apoptotic (%): 93%
  Population Fragmented Nuclei (%): 0% and 6%
  Population Healthy Nuclei (%): 23% and 10%
  Population Hoechst High Intensity Objects (%): 0% and 1%
  Population Membrane Permeable-Phenotype (%): 90% and 94%
  Population Mitochondria Different-Phenotype (%): 90% and 72%
  Population Mitotic Cells (%): 6%
  Population Normal (%): 100% and 98%
  Population Pyknosed Nuclei (%): 76% and 83%
  Population Tubulin-Different-Phenotype (%): 100% and 88%
